This is an account of results in ChEMBL document CHEMBL4312018, “Novel benzimidazole phosphonates as potential inhibitors of protein prenylation” (Bioorg Med Chem Lett, 2019).

SMILES strings stand for the structures. The source made the active and inactive calls.

Assay [1] addresses geranylgeranyltransferase type-I (Rattus norvegicus, UniProt P53610+Q04631). Nature of the assay: Inhibition of recombinant rat GGtase-1 expressed in Escherichia coli using dansyl-GCVLL as substrate after 1.5 hrs by spectrofluorimetric analysis.
In assay [2] the target is T1, Geranylgeranyl transferase type-2 (Homo sapiens) (UniProt P53611+Q92696). Nature of the assay: Inhibition of GGtase-2 in human RPMI8226 cells assessed as increase in intracellular lambda chain at =< 1 mM level after 48 hrs by ELISA. Format: cell-based. The procedure, abridged: (§1)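 RPMI-8226 cells were incubated 48 h with the compound or medium alone. Intracellular lambda light chain was quantified by ELISA and expressed as percent of untreated control (mean ± SD, n=3). Significance versus control was judged by t-test, p<0.05.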
A general note: In an ELISA, binding on a coated surface is turned into a signal by an enzyme label.

Assay [3] deals with Protein farnesyltransferase (Rattus norvegicus, UniProt Q02293+Q04631). Kind of assay: Inhibition of recombinant rat FTase expressed in Escherichia coli using dansyl-GCVLS as substrate after 1.5 hrs by spectrofluorimetric analysis.
Assay [4] addresses T2, Farnesyl pyrophosphate synthase (Homo sapiens, UniProt P14324).
T2 sequence (P14324 whole entry): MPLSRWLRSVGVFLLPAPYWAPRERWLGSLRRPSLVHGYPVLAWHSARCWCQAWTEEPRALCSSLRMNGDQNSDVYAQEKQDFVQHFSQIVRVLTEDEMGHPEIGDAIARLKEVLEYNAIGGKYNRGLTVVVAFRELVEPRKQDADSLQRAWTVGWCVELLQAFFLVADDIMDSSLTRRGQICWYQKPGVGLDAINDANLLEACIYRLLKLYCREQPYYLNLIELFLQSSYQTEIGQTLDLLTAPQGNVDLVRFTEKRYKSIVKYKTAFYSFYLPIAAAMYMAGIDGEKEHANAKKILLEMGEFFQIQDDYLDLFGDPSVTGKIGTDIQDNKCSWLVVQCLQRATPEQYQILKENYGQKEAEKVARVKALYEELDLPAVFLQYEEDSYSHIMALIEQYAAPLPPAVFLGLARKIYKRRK
Nature of the assay: Inhibition of FDPS (unknown origin) using [14C] IPP and GPP as substrate preincubated for 10 mins followed by substrate addition and measured after 30 min by liquid scintillation counting method.

Assay [5] deals with T3, geranylgeranyltransferase type-I (Rattus norvegicus) (UniProt P53610+Q04631). Nature of the assay: Activation of recombinant rat GGtase-1 expressed in Escherichia coli assessed as enzyme activity at 1000 uM using dansyl-GCVLL as substrate after 1.5 hrs by spectrofluorimetric analysis relative to control.
For assay [6], the target named is T4, Geranylgeranyl transferase type I (Homo sapiens) (UniProt P49354+P53609). Nature of the assay: Inhibition of GGtase-1 in human RPMI8226 cells assessed as disruption of Rap1a geranylgeranylation after 48 hrs immunoblot analysis. Type of assay: cell-based. For orientation: In western blotting, separated proteins are transferred to a membrane and probed.
Assay [7] deals with T5, Farnesyl pyrophosphate synthase (Homo sapiens) (UniProt P14324).
T5 sequence (whole entry): T2 sequence (P14324 whole entry)
Nature of the assay: Inhibition of FDPS in human RPMI8226 cells assessed as increase in intracellular lambda chain level at =< 1mM after 48 hrs by ELISA. Format: cell-based. Put shortly: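 RPMI-8226 cells were exposed for 48 h, and intracellular lambda light chain was measured by ELISA as percent of untreated control. The lowest effective concentration also requires unmodified Rap1a to be visible on whole-cell-lysate immunoblot with an unmodified-specific antibody. The ELISA rise must be statistically significant.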

In assay [8] the target is T6, Geranylgeranyl transferase type-2 (Rattus norvegicus, UniProt Q08602+Q08603).
T6 sequence (Q08603 whole entry): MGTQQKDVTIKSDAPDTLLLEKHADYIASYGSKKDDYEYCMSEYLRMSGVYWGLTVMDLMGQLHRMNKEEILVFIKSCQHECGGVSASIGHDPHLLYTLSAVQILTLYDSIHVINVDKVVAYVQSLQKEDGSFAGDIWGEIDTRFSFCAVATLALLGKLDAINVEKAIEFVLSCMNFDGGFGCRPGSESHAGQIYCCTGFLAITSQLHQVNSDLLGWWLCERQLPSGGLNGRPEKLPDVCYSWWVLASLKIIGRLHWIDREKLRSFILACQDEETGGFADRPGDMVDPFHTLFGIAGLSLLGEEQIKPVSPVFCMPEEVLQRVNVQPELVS
T6 sequence (Q08602 whole entry): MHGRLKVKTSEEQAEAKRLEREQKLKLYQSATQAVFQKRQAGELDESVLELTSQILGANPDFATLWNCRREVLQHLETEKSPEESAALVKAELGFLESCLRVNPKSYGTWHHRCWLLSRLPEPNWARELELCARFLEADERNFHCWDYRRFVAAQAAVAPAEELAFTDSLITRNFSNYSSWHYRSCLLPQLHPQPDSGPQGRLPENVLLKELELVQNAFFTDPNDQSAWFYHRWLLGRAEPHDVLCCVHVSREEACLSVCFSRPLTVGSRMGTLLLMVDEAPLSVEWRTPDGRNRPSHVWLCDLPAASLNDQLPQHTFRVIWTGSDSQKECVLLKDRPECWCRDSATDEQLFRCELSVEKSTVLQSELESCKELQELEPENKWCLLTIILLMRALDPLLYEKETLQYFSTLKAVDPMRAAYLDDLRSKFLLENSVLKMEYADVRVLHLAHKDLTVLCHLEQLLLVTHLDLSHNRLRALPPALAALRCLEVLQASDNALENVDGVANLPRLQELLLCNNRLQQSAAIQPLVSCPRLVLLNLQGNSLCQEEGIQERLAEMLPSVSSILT
Kind of assay: Inhibition of recombinant rat RabGGTase expressed in Escherichia coli using Rab7 as substrate and [3H]geranylgeranyl pyrophosphate after 20 mins by liquid scintillation analysis.

The next assay is filed under the species Homo sapiens. Nature of the assay: Selectivity ratio of IC50 for GGDPS (unknown origin) to IC50 for FDPS (unknown origin).
In assay [9] the target is T3, geranylgeranyltransferase type-I (Rattus norvegicus). Kind of assay: Activation of recombinant rat GGtase-1 expressed in Escherichia coli using dansyl-GCVLL as substrate after 1.5 hrs by spectrofluorimetric analysis.
Assay [10] deals with T5, Farnesyl pyrophosphate synthase (Homo sapiens). Kind of assay: Inhibition of FDPS in human RPMI8226 cells assessed as unmodified Rap1a level at =< 1 mM after 48 hrs by immunoblot analysis. Format: cell-based. The procedure, abridged:
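RPMI-8226 cells were exposed for 48 h. The lowest effective concentration counts only when two read-outs agree. Unmodified Rap1a must be visible on immunoblot of whole-cell lysate, using an antibody that detects only unmodified protein.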

Assay [11] concerns the target T1, Geranylgeranyl transferase type-2 (Homo sapiens). Nature of the assay: Inhibition of GGtase-2 in human RPMI8226 cells assessed as decrease in Rab6 level at =< 1 mM after 48 hrs by immunoblot analysis relative to control. Format: cell-based. Put shortly: (§2)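 After 48 h treatment, RPMI-8226 cells were extracted with Triton X-114 to give a detergent (membrane) fraction, which was immunoblotted for Rab6. Rab6 band density was normalized to calnexin and expressed relative to untreated cells. Blots are representative of three independent studies.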

Assay [12] has as its target T7, Protein farnesyltransferase (Homo sapiens) (UniProt P49354+P49356). Nature of the assay: Inhibition of FTase in human RPMI8226 cells assessed as disruption of H-ras farnesylation after 48 hrs by immunoblot analysis. Format: cell-based.
In assay [13] the target is T8, Geranylgeranyl pyrophosphate synthase (Homo sapiens, UniProt O95749).
T8 sequence (O95749 whole entry): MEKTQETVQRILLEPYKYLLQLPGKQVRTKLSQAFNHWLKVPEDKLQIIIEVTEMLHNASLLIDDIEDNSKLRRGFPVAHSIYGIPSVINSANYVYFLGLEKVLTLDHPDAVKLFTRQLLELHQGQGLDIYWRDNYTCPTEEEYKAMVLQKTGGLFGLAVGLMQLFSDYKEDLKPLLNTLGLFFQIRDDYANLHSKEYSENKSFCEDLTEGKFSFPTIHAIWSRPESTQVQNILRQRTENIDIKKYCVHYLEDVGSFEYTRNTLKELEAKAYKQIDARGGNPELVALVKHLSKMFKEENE
Kind of assay: Inhibition of GGDPS (unknown origin) using [14C] IPP and FPP as substrate preincubated for 10 mins followed by substrate addition and measured after 30 min by liquid scintillation counting method.

The target in assay [14] is T4, Geranylgeranyl transferase type I (Homo sapiens). Nature of the assay: Inhibition of GGtase-1 in human RPMI8226 cells assessed as disruption of Rap1a geranylgeranylation at 1 to 5 mM incubated for 48 hrs by immunoblot analysis. Type of assay: cell-based.
The target of assay [15] is T1, Geranylgeranyl transferase type-2 (Homo sapiens). Kind of assay: Inhibition of GGTase-2 in human RPMI8226 cells assessed as ratio of calnexin to Rab6 level at 1 mM after 48 hrs by immunoblot analysis relative to control. Format: cell-based. The procedure, abridged: as §2
The target is the same in assay [16]. Nature of the assay: Inhibition of GGTase-2 in human RPMI8226 cells assessed as ratio of calnexin to Rab6 level at […] after 48 hrs by immunoblot analysis relative to control. Type of assay: cell-based.
Assay [17] shares this target. Kind of assay: Inhibition of GGtase-2 in human cells assessed as minimum effective dose required for increase in intracellular lambda chain level after 48 hrs by ELISA. Format: cell-based. Put shortly: (§3)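 The lowest effective concentration in RPMI-8226 cells after 48 h requires both criteria below: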
Assay [18] has the same target. Nature of the assay: Inhibition of GGTase-2 in human RPMI8226 cells assessed as ratio of calnexin to Rab6 level at 5 mM after 48 hrs by immunoblot analysis relative to control. Format: cell-based. The procedure, abridged: as §2
Assay [19] has the same target. Kind of assay: Inhibition of GGtase-2 in human RPMI8226 cells assessed as increase in intracellular lambda light chain level at 1 to 5 mM incubated for 48 hrs […]. Format: cell-based. Put shortly:
as §1

Assay [20] has the same target. Nature of the assay: Inhibition of GGtase-2 in human cells assessed as minimum effective dose causing => 20% decrease in Rab6 level after 48 hrs by immunoblot analysis. Format: cell-based. The procedure, abridged:
as §3

For assay [21], the target named is T5, Farnesyl pyrophosphate synthase (Homo sapiens).
Assay [22] has the same target. This is another data set of the same source.
Assay [23] addresses T7, Protein farnesyltransferase (Homo sapiens). Kind of assay: Inhibition of FTase in human RPMI8226 cells assessed as disruption of H-ras farnesylation at 1 to 5 mM incubated for 48 hrs by immunoblot analysis. Format: cell-based.

Regarding `Cc1cc2ncn(CC(P(=O)(O)O)P(=O)(O)O)c2cc1C`, the IC50 (usually the concentration needed to halve the response being measured) in assay [1] is more than 1000 µM; in [3] it was more than 1000 µM; in [4] it was 0.69 µM; in assay [8], 534 µM; in assay [13], 41 µM. The inhibition result in assay [2], in [6], in assay [7], in assay [10], in [11] and in [12] was “inactive” each time. Also, the Activity was 560% in assay [5] and “Dose-dependent effect” in assay [9]. Also, the Ratio IC50 in the assay listed under Homo sapiens amounted to 59.

For `O=C(O)C(Cn1cnc2ccccc21)P(=O)(O)O` (centres undefined), the IC50 in [1] was more than 1000 µM; in assay [3], 125 µM; in [4] it was more than 100 µM; in assay [8] it was 198 µM; in [13], more than 100 µM. The inhibition entry in assay [14] and in assay [23] was “inactive” in each case. Moreover, the values for the fold change (FC) in assay [15] and in assay [18] were 0.6 and 0.3, respectively. Further, the FC in assay [16] was determined as 0.4. The LED in assay [17], in assay [20], in assay [21] and in [22] was 1 mM in each case. Moreover, the inhibition result in assay [19] was “Active”.
